Reference: ChEMBL document CHEMBL1130037, “Synthesis and pharmacological properties of a close analogue of an antithrombotic pentasaccharide (SR 90107A/ORG 31540)” (J Med Chem, 1997)

Legend:
Rattus norvegicus = test: In vivo antithrombotic activity was determined in rats; type: functional
Outline: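 Stasis plus hypercoagulability venous thrombosis in male Sprague-Dawley rats (250-300 g) under pentobarbitone (30 mg/kg ip). Compounds given iv (penile vein) 5 min before human tissue factor (1 ng/kg iv over 30 s). Vena cava ligated 10 s later for 20 min; thrombus dried and weighed. ED50 = 50% thrombus weight reduction; mean with 95% CI, n = 6.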

Antithrombin-III = Antithrombin-III (Homo sapiens, UniProt P01008); test: Dissociation constant for Antithrombin-III
Sequence of Antithrombin-III (P01008 whole entry): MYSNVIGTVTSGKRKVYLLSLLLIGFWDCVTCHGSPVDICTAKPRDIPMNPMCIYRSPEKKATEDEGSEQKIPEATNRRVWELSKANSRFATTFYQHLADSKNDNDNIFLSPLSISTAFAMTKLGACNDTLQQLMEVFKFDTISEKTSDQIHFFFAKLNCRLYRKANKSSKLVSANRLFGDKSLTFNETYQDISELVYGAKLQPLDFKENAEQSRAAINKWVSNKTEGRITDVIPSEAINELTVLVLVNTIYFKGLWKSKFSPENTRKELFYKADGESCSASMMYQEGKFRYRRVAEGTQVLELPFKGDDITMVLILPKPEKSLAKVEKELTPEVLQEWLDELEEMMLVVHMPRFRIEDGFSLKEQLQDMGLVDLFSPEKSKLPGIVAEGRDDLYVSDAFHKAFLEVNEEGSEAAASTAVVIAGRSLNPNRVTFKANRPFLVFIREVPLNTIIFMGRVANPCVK
Outline: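 Intrinsic protein fluorescence titration at 37 °C with stirring; oligosaccharides added to Tris-HCl 0.01 M pH 7.0, 0.15 M NaCl containing 5–60 nM human AT III (purified). Complex concentrations calculated assuming 1:1 stoichiometry; KD from Scatchard analysis. Mean ± SEM, n = 3.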

Prothrombin = Prothrombin (Homo sapiens, UniProt P00734); test: Inhibition of Thrombin generation was determined; type: functional
Outline: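 Thrombin generation in human defibrinated platelet-poor citrated plasma at 37 °C. Cuvette held rabbit brain thromboplastin (amount giving 90 s Quick time), S-2222 (1.6 mM stock), compound in Tris-HCl pH 7.35, and CaCl2 (0.25 M stock). Plasma addition started the reaction; A405 followed 20 min. IC50 from area under curve by four-parameter logistic fit; mean with 95% CI, n = 3.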

[1] = molecular target: Coagulation factor X (Homo sapiens) (UniProt P00742); test: Inhibition of blood coagulation factor Xa was determined by AT III.
Sequence of Coagulation factor X (Homo sapiens) (P00742 41-179 limits assumed): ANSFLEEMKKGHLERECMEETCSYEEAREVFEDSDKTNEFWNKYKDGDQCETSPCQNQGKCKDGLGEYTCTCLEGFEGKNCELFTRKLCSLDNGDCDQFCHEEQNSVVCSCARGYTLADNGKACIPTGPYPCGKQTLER
Sequence of Coagulation factor X (Homo sapiens) (P00742 235-488 limits assumed): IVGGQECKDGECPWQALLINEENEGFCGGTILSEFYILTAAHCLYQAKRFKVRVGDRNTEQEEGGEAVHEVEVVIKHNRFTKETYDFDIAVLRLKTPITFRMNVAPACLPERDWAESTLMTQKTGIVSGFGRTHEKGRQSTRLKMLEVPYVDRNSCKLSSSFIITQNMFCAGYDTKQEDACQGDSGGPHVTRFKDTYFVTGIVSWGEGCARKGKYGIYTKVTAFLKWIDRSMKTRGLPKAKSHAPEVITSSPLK
Outline: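 Amidolytic assay in buffer: factor Xa (7.5 nkat/mL) incubated 2 min at 37 °C with AT III (0.5 unit/mL) and oligosaccharide at various concentrations in 20 mM Tris/maleate pH 7.4, 150 mM NaCl. Residual Xa measured with S-2222 (1 mM stock); stopped after 2 min with acetic acid, A405 read. Activity versus calibrated standard; mean ± SEM, n = 3.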

[2] = Elimination half life was determined.; type: ADME
Outline: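 Rats with jugular catheter (pentobarbitone anesthesia), recovered overnight, received 100 nmol/kg iv bolus. Citrated blood collected; plasma levels measured by anti-factor Xa activity using each compound as its own reference. Half-life from slope of terminal phase; mean ± SEM, n = 4.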

## O=C([O-])C1O[C@@H](O[C@H]2C(O)C(NS(=O)(=O)[O-])[C@@H](O)O[C@H]2COS(=O)(=O)[O-])C(NS(=O)(=O)[O-])[C@@H](O)[C@@H]1O[C@@H]1OC(COS(=O)(=O)[O-])[C@@H](O[C@@H]2O[C@@H](C(=O)[O-])[C@@H](O[C@H]3O[C@@H](COS(=O)(=O)[O-])[C@@H](O)C(O)C3NS(=O)(=O)[O-])C(O)C2O)[C@H](OS(=O)(=O)[O-])C1OS(=O)(=O)[O-].[Na+].[Na+].[Na+].[Na+].[Na+].[Na+].[Na+].[Na+].[Na+].[Na+] (stereo not given in full)
Rattus norvegicus
  ED50: 0.081 mg/kg
Antithrombin-III
  Kd: 0.058 µM
Prothrombin
  IC50: 0.13 µM
[1]
  Activity: 850 U/mg
[2]
  half-life: 42 min
